# Results taken from ChEMBL document CHEMBL4513216, “Probing the Open Global Health Chemical Diversity Library for Multistage-Active Starting Points for Next-Generation Antimalarials” (ACS Infect Dis, 2020).
# Experiment: Toxicity liver stage against HepG2, at 10uM
# Assay type: cell-based
# Parameters: test concentration 10 uM, cell line HepG2-A16-CD81EGFP
# Details: human, HepG2-A16-CD81EGFP cells; read-out: INHIBITION
# Outline: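 Uninfected HepG2-A16-CD81EGFP cells, 3 × 10^3 per well, 1536-well, plated on prespotted compound at 10 μM final, parasite-free screening media added to match infected plates; puromycin 10 μM positive, DMSO 0.5% negative; run in parallel with 48 h PbLuc assay at 37 °C, 5% CO2; viability by CellTiter-Glo luminescence, normalized to controls.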
row,Structure (SMILES),cytotoxicity at 10 µM [%]
1,COc1ccccc1CNC(=O)CS(=O)(=O)Cc1ccccc1,3.26
2,CCCn1cnc2c1CN(C(=O)c1ccc(F)cc1)[C@H](C(=O)OC)C2,4.94
3,CCN(CC)C1(Cc2cc(-c3cccc(O)c3)on2)COC1,7.71
4,F[C@@H]1CN(CC2CCCCC2)C[C@@H]1OCc1nc2ccccc2o1,1.9
5,O=C(c1nc(Cc2c[nH]c3ccccc23)no1)N1CCOCC1,11.1
6,C[C@@H](O)CNC(=O)c1nc(CC(=O)Nc2cccc(C(F)(F)F)c2)no1,8.35
7,Cc1noc(C)c1C(=O)Nc1ccc2ncn(CC(C)C)c(=O)c2c1,8.75
8,O=C(Cc1ccc(F)cc1)NCC(O)(c1cccs1)C1CC1 (stereo not given),-39.3
9,COc1cc(C(=O)NCCc2ccc(OC)c(OC)c2)on1,1.84
10,COC1(CNC(=O)c2ccc(F)c(F)c2)CCSC1 (stereo not given),-2.11
11,O=C(c1ccoc1)N1CCC2(CC1)C(=O)N(CC1CC1)c1ccccc12,10.7
12,O=C1CC2(CCCCN2C(=O)c2ccccc2)CN1CC1CC1 (stereo not given),3.85
13,O=C(c1cscn1)N1CCC2(CCN(S(=O)(=O)c3ccccc3)C2)C1 (stereo not given),11
14,O=C([C@@H]1CCO[C@@H]2CCN(Cc3ccco3)C[C@H]21)N1CCCCO1,9.76
15,Cc1n[nH]/c(=N\C(=O)c2c3c(nc4onc(C)c24)CCC3)s1,-1.88
16,O=C(NCCCN1CCOCC1)c1cccc(OCc2ccccc2)c1,-4.87
17,COc1ccc(N2CCN(C(=O)C(C)n3cc(Br)cn3)CC2)cc1 (stereo not given),11.4
18,COCCNc1cc(C)nn2cnnc12,-1.63
19,Cn1c(=O)oc2cc(S(=O)(=O)N3CCCCC3)c(Cl)cc21,19
20,CCn1ncc(CN(C)C(=O)c2ccn(C)n2)c1C,6.5
21,CCNC(=O)c1nnc2ccc(N3CCOCC3)cc2n1,3.56
22,CC(C)(C)c1cc(C(=O)N2CCC(c3cnccn3)CC2)[nH]n1,0.775

row,Structure (SMILES),cytotoxicity at 10 µM [%]
1,O=C1Nc2ccccc2CNC12CCN(CC1CCCC1)CC2,6.39
2,CC(C)CNC(=O)c1cc(C2CC2)nc2c1c(C1CCCN1)nn2C (stereo not given),15.9
3,O=C(N1CCCCC1)N1CCN(c2ccc(Cl)nn2)C(=O)C1,8.24
4,COc1ccc(SCC2CNc3nc4ccccc4c(=O)n32)cc1 (stereo not given),7.69
5,CC(OCC1CC1)C(=O)Nc1ccn(Cc2ccccc2)n1 (stereo not given),11.9
6,CC(OCC1CC1)C(=O)N1CCCN(c2cccnn2)CC1 (stereo not given),8.13
7,O=S(=O)(N1CCCCC1)N1CCCN(CC2CCCO2)CC1 (stereo not given),-3.94
8,CN(Cc1ccccc1F)C(=O)COC(=O)c1cc(Cl)c[nH]1,12.4
9,CCN(CC(C)O)C(=O)Nc1cnn(CCOC)c1 (stereo not given),-11.6
10,O=C1CSCN1Cc1nc(-c2ccc(N3CCCCC3)cc2)no1,-6.79
11,CSCCC(NC(N)=O)C(=O)NCc1cnn(-c2ccccc2)c1 (stereo not given),5.79
12,Cn1cc(C2CCCN2C(=O)CS(=O)(=O)C2CCCC2)cn1 (stereo not given),-4.8
13,CCC(C)(CC(=O)OC)NC(=O)c1ccc2[nH]ccc2c1 (stereo not given),-2.8
14,CCc1nnc2n1CCN(C(=O)CCOc1ccc(C)cc1C)C2,2.93
15,COCc1nccc(C2CCCN(Cc3ccc(SC)cc3)C2)n1 (stereo not given),23.4
16,Cc1cccc(N(C)S(=O)(=O)c2cc(C(=O)O)cs2)c1C,-0.731
17,Cc1nn(C)c(C)c1OCC(=O)NCC(O)c1ccsc1 (stereo not given),2.27
18,O=C(CCCNCc1ccc(Cl)c2cccnc12)NC1CC1,-4.76
19,Cc1cc(=O)n2ncnc2n1CC(O)c1cc(Cl)ccc1Cl (stereo not given),3.19
20,CCN(CC)c1ccc(NS(=O)(=O)c2cnn(C(C)C)c2)cn1,5.02
21,Cc1n[nH]c(C)c1NC(=O)CN1CCCC1Cn1cncn1 (stereo not given),15.5
22,COc1cccc(CNCCc2cc(F)cc3c2OCOC3)c1OC,4.32

row,Structure (SMILES),cytotoxicity at 10 µM [%]
1,Cc1cc(C)n(CC2CN(CCc3ccncc3)CCO2)n1 (stereo not given),0.347
2,Cc1ccc(C(=O)NCC(O)c2cnn(C)c2)c(Br)c1 (stereo not given),-6.53
3,Cc1cc(C(=O)N2CCN(CC(O)Cn3cccn3)CC2)c(C)o1 (stereo not given),-4.76
4,Cc1ccc(NC(=O)C2CCc3ccccc3N2)cc1 (stereo not given),-5.57
5,CCCOC1CCCN(C(=O)c2[nH]nc(C)c2Br)C1 (stereo not given),0.595
6,Cc1cc(CN(Cc2ccccc2)C(C)CN2CCOCC2)no1 (stereo not given),4.69
7,CNC(=O)NC(=O)CCSc1ccccc1C,4.11
8,CCc1noc(CCCC(=O)Nc2cc(C(F)(F)F)c[nH]c2=O)n1,-4.84
9,Cc1nnc2n1CCN(C(=O)CN1C(=O)CSc3ccccc31)C2,0.442
10,O=C(Nc1cccnc1-n1cccn1)N1CCCC(N2CCCC2)C1 (stereo not given),8.53
11,CCOc1ccc(NC(=O)N2CCC(n3cncn3)CC2)cc1Cl,-7.22
12,CS(=O)(=O)c1cc(S(N)(=O)=O)ccc1NCC1CCCO1 (stereo not given),6.26
13,Cn1cc(NC(=O)c2ccccn2)cc(Br)c1=O,-12.8
14,CCc1nnc2n1CCN(C(=O)c1csc(-c3cnn(C)c3)n1)C2,6.41
15,CCc1ncc2c(n1)CN(Cc1nnc(C)o1)CC2,-12.1
16,COc1ncnc2c1CCN(CC1CCOC1)CC2 (stereo not given),-68.9
17,COCCC1COC2(CCN(C(=O)c3ccco3)CC2)C1 (stereo not given),3.63
18,CN(C)C(C(=O)N1CCN(CCn2cccc2)CC1)c1ccc(F)cc1 (stereo not given),-14.9
19,CCCN1CCCn2nc(CNS(=O)(=O)c3cccc(F)c3)cc2C1,-13.1
20,COc1cccc2ccc(CN3CCN(c4cccnc4)CC3)nc12,-8.66
21,Cn1ccnc1CN(CCO)Cc1ccc(C(F)(F)F)cc1,-17.3
22,CCCn1cc(-c2cc(C(=O)N(C)C)c3ccc(OC)cc3n2)cn1,6.22

row,Structure (SMILES),cytotoxicity at 10 µM [%]
1,COCCN1CCC(CN(CC2CCCO2)C(=O)C2CCOCC2)CC1 (stereo not given),-0.401
2,O=S(=O)(c1c(Cl)nc2sccn12)N1CCCC2(CCNC2)C1 (stereo not given),8.64
3,Nc1cc(C(=O)N2CCOC(Cc3cccc(C(F)(F)F)c3)C2)ccn1 (stereo not given),-1.97
4,c1cc(CN2CCC(c3nnc4n3CCCCC4)CC2)c2c(c1)OCO2,-3.14
5,Cc1cc(CN(C)c2nc(-c3ccco3)nc3c2CCN(C)CC3)on1,9.34
6,Cc1c[nH]c(CN(C)C(=O)[C@@]23CNC[C@@H]2CN(c2ncccn2)C3)n1,-2.4
7,CC(C)c1nnc(NCc2cc3n(n2)CCNC3)s1,-2.11
8,Cc1nc(C2CCNCC2)cc(N2CCCC(C(=O)NCCCO)C2)n1 (stereo not given),-124
9,Cc1nc2cc(C(=O)N3C[C@@H](C(=O)O)[C@H](C4CC4)C3)ccc2[nH]1,-12.1
10,Nc1ccc(C(=O)N2CCC(Oc3cccc(C(F)(F)F)c3)CC2)cn1,5.3
11,COCCC1CCCCN1C(=O)c1coc(COc2ccccc2F)n1 (stereo not given),3.97
12,O=C(NCc1ccccc1-n1cccn1)C1CC2(CCNCC2)CN1 (stereo not given),-0.413
13,CN1CCCC2(CCN(S(=O)(=O)c3c(Cl)nc4sccn34)C2)C1=O (stereo not given),12.4
14,COc1nc2c(cc1C(=O)NCCCc1csc(N)n1)CCC2,3.63
15,CCc1nc(C)sc1CN1CC[C@@](O)(C2CC2)[C@H](C)C1,-10.3
16,CCc1nc(C2CCCN2C(=O)c2cnns2)no1 (stereo not given),1.04
17,O=C(Cc1ccc(F)cc1)N1CCN(CC(O)c2ccccc2)CC1 (stereo not given),-11.2
18,Cc1nc(C2CCCN(C(=O)CCn3ccccc3=O)C2)no1 (stereo not given),-9.35
19,COc1c(C)cnc(CN2CCOC(Cn3cc(C)cn3)C2)c1C (stereo not given),-14.7
20,COc1cc(C(=O)Nc2nc(C)no2)ccc1OC1CCCC1,-2.12
21,COc1cccc(-n2c(C)cc(C(=O)NC(C)(C)C(N)=O)c2C)c1,-2
22,Brc1ccccc1-c1nnc(CNCCn2cccn2)o1,-24.5

row,Structure (SMILES),cytotoxicity at 10 µM [%]
1,Cc1nc(CN2CCCN(Cc3nccn3C(C)C)CC2)no1,-1.91
2,CC(=O)NCCNC(=O)CN1CCCC(Cn2cncn2)C1 (stereo not given),-18.9
3,CC(C)CCC(=O)N(C)CC(=O)Nc1ccc(Br)cn1,-8.39
4,CC(C)CC(=O)N(C)CC(=O)Nc1ccc(Br)cn1,-1.43
5,O=C(NC1CCN(Cc2cccc3c2OCCO3)CC1)c1cccs1,-4.71
6,O=C1CCC2(CCC(NCc3ccsc3)CC2)N1Cc1ccccc1 (stereo not given),3.79
7,O=C(CN1CC(c2nc(C3CC3)no2)C1)N1CCOCC1,-9.76
8,Cc1noc([C@@H]2C[C@H]3OCC[C@H]3N(CC3CCCC3)C2)n1,-77.5
9,CN(C)C[C@H]1OC[C@@H]2CCN(C(=O)c3ccc[nH]3)C[C@@H]21,5.41
10,O=C(NC1CC1)[C@@H]1C[C@@H]2CCN(Cc3ccccc3)C[C@H]2O1,-68
11,COCC1CN(Cc2ccc(C)o2)Cc2cn(C)nc21 (stereo not given),-9.2
12,CNCC(=O)N1CC(c2cc(Nc3ncccn3)nc(C)n2)C1,4.19
13,CCOC1COC2(CCN(Cc3cccc(C#N)c3)CC2)C1 (stereo not given),-2.66
14,O=C(c1ccncc1F)N1CCc2onc(COc3cccnc3)c2C1,-70.6
15,CN1CCn2c(-c3ccccc3)cnc2C12CCN(CC1CC1)CC2,5.35
16,COc1ccc(C[C@H]2CN(C3CCOCC3)CC[C@@H]2OCC2CC2)cc1,2.38
17,COc1ccc(CN2CCc3c(CNC(=O)CC#N)nn(C)c3C2)cc1,9.67
18,CC(=O)N1[C@H](CN(C)C)C[C@@H]2CN(C(=O)c3cccc(F)c3)CC[C@@H]21,5.85
19,COCCN1CCOCC12CCN(C(=O)c1cccnc1)CC2,-73.1
20,COCC1CN(Cc2ccncc2)Cc2nn(CC3CC3)cc21 (stereo not given),-73.7
21,O=C(C1CN(CC2CCOCC2)CC12CCOCC2)N1CCCC1 (stereo not given),6.65
22,CN(C)C(=O)CN1C[C@H]2CC[C@@H](C1)N(Cc1c(F)cccc1Cl)C2,5.48
